Here are results for five compounds from ChEMBL document CHEMBL1154606 (J Med Chem, 2009).

Where a SMILES comes first, the peptide text is derived from it. [ ]: non-standard residue; d: D form. NMeF = CN[C@@H](Cc1ccccc1)C(=O)O

For assay [1], the target named is T1, Neuromedin-K receptor (Homo sapiens, UniProt P29371).
T1 sequence (P29371 whole entry): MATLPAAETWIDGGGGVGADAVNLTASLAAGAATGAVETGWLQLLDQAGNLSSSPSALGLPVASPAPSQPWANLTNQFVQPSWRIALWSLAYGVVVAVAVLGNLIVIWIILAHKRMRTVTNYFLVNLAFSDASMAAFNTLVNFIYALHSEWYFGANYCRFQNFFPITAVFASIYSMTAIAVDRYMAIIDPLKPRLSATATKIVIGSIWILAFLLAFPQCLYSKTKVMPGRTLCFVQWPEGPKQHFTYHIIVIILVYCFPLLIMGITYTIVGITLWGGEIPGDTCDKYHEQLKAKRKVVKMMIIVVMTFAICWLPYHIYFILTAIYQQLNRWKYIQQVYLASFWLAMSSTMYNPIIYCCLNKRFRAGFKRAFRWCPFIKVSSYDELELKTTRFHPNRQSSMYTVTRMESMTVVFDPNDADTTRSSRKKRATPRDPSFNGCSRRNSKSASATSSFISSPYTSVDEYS
Nature of the assay: Binding affinity to human NK3 receptor.

Assay [2] deals with T2, Substance-K receptor (Homo sapiens, UniProt P21452).
T2 sequence (P21452 whole entry): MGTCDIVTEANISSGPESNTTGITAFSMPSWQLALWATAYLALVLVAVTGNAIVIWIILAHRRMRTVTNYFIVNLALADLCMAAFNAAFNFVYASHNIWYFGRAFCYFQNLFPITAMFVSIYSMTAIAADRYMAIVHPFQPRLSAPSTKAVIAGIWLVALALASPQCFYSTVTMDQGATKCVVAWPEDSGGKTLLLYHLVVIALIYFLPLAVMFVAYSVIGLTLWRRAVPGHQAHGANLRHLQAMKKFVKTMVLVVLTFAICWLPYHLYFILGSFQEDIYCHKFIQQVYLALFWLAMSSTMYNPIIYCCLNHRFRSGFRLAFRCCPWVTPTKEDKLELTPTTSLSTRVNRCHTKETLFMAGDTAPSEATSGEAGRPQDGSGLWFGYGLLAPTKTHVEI
The assay can be described thus: Binding affinity to human NK2 receptor.

Assay [3] has as its target T1, Neuromedin-K receptor. Nature of the assay: Agonist activity at human NK3 receptor expressed in cells assessed as accumulation of [3H]inositol phosphate. The class given is functional, cell-based. A digest of the protocol: (§1)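 At 48 h, preincubated 10 min at RT in HBSS/20 mM HEPES pH 7.4 with 8 mM LiCl, then stimulated with [MePhe⁷]NKB (0.1 nM–10 μM) for 45 min at 37 °C. Inositol phosphates were extracted with formic acid, captured on yttrium silicate beads and counted. EC50 and Hill slope were derived.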

Assay [4] has as its target T3, Neuromedin-K receptor (Cavia porcellus, UniProt P30098).
T3 sequence (P30098 whole entry): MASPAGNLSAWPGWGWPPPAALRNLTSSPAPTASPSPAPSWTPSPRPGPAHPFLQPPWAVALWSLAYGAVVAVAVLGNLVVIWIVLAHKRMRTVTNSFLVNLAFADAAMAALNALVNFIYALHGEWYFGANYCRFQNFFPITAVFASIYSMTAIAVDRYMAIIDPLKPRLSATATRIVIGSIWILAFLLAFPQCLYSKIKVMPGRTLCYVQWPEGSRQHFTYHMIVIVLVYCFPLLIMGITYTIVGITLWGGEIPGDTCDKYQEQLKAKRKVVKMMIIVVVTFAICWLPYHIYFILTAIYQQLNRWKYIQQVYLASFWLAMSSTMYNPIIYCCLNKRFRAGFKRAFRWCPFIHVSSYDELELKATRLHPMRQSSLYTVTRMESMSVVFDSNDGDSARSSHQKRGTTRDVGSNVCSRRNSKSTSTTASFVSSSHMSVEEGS
Nature of the assay: Agonist activity at guinea pig NK3 receptor expressed in cells assessed as accumulation of [3H]inositol phosphate. The class given is functional, cell-based. A digest of the protocol:
as §1

Assay [5] deals with T1, Neuromedin-K receptor. The assay can be described thus: Antagonist activity at wild type human NK3 receptor expressed in HEK293 cells assessed as inhibition of [MePhe7]NKB-induced accumulation of [3H]inositol phosphate. The class given is functional, cell-based. The conditions noted are these: read-out: pA2 (converted). A digest of the protocol:
(§2)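 HEK293 cells transiently transfected with NK3 receptor, labeled with myo-[³H]-inositol and assayed 48 h post-transfection in HBSS/HEPES pH 7.4 with 8 mM LiCl. Fixed antagonist concentrations were preincubated 20 min at 37 °C, then [MePhe⁷]NKB (0.1 nM–10 μM) was added for 45 min at 37 °C. [³H]IP was captured on yttrium silicate beads. Agonist EC50 shifts gave dose ratios for Schild regression. Six curves from three transfections.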

Assay [6] deals with T4, Neuromedin-K receptor (Cavia porcellus, UniProt P30098). Nature of the assay: Antagonist activity at […] guinea pig NK3 receptor A1142.58T mutant expressed in HEK293 cells assessed as inhibition of [MePhe7]NKB-induced accumulation of [3H]inositol phosphate. It is filed as functional, cell-based. A digest of the protocol: as §2
Another assay has as its target Substance-P receptor (Homo sapiens, UniProt P25103). The assay can be described thus: Displacement of [3H]substance P from human recombinant NK1 receptor expressed in HEK293 cells. It is filed as cell-based. Summed up:
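hNK1 membranes from transient HEK293 (2.5 μg protein/well) in 50 mM HEPES, 3 mM MnCl2, 2 μM phosphoramidon, 16.8 μM leupeptin, 0.04% BSA, pH 7.4. Incubated with 0.6 nM [³H]substance P plus 10 inhibitor concentrations (0.0003–10 μM) for 75 min at RT. Nonspecific binding defined with 10 μM CP-96,345. Ki by Cheng-Prusoff; three experiments in duplicate.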
Background: Displacement assays read how much labelled ligand stays bound in the presence of the test substance.

Assay [7] has as its target T2, Substance-K receptor. Nature of the assay: Displacement of [3H]SR48968 from human recombinant NK2 receptor expressed in HEK293 cells. The class given is cell-based. Summed up: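 hNK2 membranes from transient HEK293 (2.5 μg protein/well) in 50 mM Tris-HCl, 3 mM MnCl2, 4 μg/mL chymostatin, 0.04% BSA, pH 7.4. Incubated with 0.32 nM [³H]SR 48968 plus 10 inhibitor concentrations (0.0003–10 μM) for 75 min at RT. Ki by Cheng-Prusoff; three experiments in duplicate.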

In assay [8] the target is T1, Neuromedin-K receptor. Nature of the assay: Displacement of [3H]osanetant from human recombinant NK3 receptor expressed in HEK293 cells. It is filed as cell-based. Summed up: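 Membranes from transiently transfected HEK293 cells (5 μg protein/well) in 50 mM Tris-HCl, 4 mM MnCl2, 1 μM phosphoramidon, 0.1% BSA, pH 7.4. […] Nonspecific binding defined with 10 μM competitor. Filtered on GF/C. Ki by Cheng-Prusoff; three experiments in duplicate.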

Assay [9] deals with T3, Neuromedin-K receptor. The assay can be described thus: Displacement of [3H]osanetant from guinea pig recombinant NK3 receptor expressed in HEK293 cells. It is filed as cell-based. Summed up: (§3)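 Membranes from transiently transfected HEK293 cells (5 μg protein/well) in 50 mM Tris-HCl, 4 mM MnCl2, 1 μM phosphoramidon, 0.1% BSA, pH 7.4. Nonspecific binding defined with 10 μM competitor. Filtered on GF/C. Ki by Cheng-Prusoff; three experiments in duplicate.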

The target in assay [10] is T4, Neuromedin-K receptor. Nature of the assay: Displacement of [3H]osanetant from guinea pig recombinant NK3 receptor A1142.58T expressed in HEK293 cells. The class given is cell-based. Summed up:
as §3

In assay [11] the target is T3, Neuromedin-K receptor. The assay can be described thus: Antagonist activity at wild type guinea pig NK3 receptor expressed in HEK293 cells assessed as inhibition of [MePhe7]NKB-induced accumulation of [3H]inositol phosphate. The class given is functional, cell-based. The conditions noted are these: read-out: pA2 (converted). A digest of the protocol:
as §2

Assay [12] has as its target T5, Neuromedin-K receptor (Homo sapiens) (UniProt P29371).
T5 sequence (whole entry): T1 sequence (P29371 whole entry)
Conditions: HEK293.

Assay [13] has as its target T5, Neuromedin-K receptor (Homo sapiens). The conditions noted are these: HEK293. The source holds these as a separate data set.
Assay [14] deals with T6, Neuromedin-K receptor (Cavia porcellus) (UniProt P30098).
T6 sequence (whole entry): T3 sequence (P30098 whole entry)
The conditions noted are these: HEK293.

Assay [15] deals with T6, Neuromedin-K receptor (Cavia porcellus). The conditions noted are these: HEK293. This is another data set of the same source.
Assay [16] concerns Neurokinin 3 receptor (Cavia porcellus). Nature of the assay: Equilibrium binding affinity to guinea pig NK3 receptor A1142.58T mutant expressed in HEK293 cells.

Substance-P receptor, sequence (P25103 whole entry): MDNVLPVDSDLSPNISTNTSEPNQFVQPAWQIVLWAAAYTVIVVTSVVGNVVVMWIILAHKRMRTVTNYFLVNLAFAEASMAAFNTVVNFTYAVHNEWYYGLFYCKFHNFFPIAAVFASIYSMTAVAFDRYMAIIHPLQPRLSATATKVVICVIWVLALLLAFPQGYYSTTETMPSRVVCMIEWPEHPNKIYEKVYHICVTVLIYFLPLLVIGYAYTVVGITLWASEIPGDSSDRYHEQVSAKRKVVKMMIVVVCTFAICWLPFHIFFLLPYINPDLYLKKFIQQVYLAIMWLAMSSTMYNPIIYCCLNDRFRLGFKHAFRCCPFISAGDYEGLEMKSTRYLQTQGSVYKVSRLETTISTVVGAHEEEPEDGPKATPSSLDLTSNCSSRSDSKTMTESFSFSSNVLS

For orientation: Ki means a measure of affinity in units of concentration, obtained from inhibition or displacement. Usually EC50 stands for the concentration that produces a half-maximal response. With `CSCC[C@H](NC(=O)[C@H](CC(C)C)NC(=O)CNC(=O)[C@H](Cc1ccccc1)N(C)C(=O)[C@H](Cc1ccccc1)NC(=O)[C@H](Cc1ccccc1)NC(=O)[C@H](CC(=O)O)NC(=O)[C@H](Cc1cnc[nH]1)NC(=O)[C@H](CCSC)NC(=O)[C@@H](N)CC(=O)O)C(N)=O` (H-DMHDFF[NMeF]GLM-NH2), the inhibition constant Ki at Neuromedin-K receptor [1] is 0.3 nM; at Substance-K receptor [2], 1600 nM. The half-maximal effective concentration (EC50) at Neuromedin-K receptor [3] and at Neuromedin-K receptor [4] was 0.6 nM in each case.

As usually defined, the pA2 is a measure of antagonist potency on a negative log scale. For `CN(Cc1ccc(F)c(C(F)(F)F)c1)C(=O)C(C)(CCN1CCC(N2CCCC2=O)CC1)c1ccc(Cl)c(Cl)c1` (stereo unspecified), the Kb at Neuromedin-K receptor [5] was 8.91 nM. The pA2 on Neuromedin-K receptor [6] amounted to 7.96. The inhibitory constant (Ki) stood at 182 nM on Substance-P receptor; 109 nM at Substance-K receptor [7]; 0.8 nM on Neuromedin-K receptor [8]; 1.6 nM on Neuromedin-K receptor [9]; 1.8 nM on Neuromedin-K receptor [10].

Regarding `CC(=O)N(C)C1CCN(CCC(C)(C(=O)N(C)Cc2ccccc2Cl)c2ccc(Cl)c(Cl)c2)CC1` (stereo unspecified), the figures for the Kb at Neuromedin-K receptor [5] and at Neuromedin-K receptor [11] were 18.2 nM and 24 nM, respectively. The pA2 on Neuromedin-K receptor [6] came to 7.53. Also, the inhibitory constant (Ki) on Substance-P receptor amounted to 70.9 nM; at Substance-K receptor [7], 953 nM; on Neuromedin-K receptor [8] it was 10.4 nM; at Neuromedin-K receptor [9], 8 nM; on Neuromedin-K receptor [10], 11.9 nM.

As usually defined, the Kd is the concentration at which binding is half-saturated. A lower Kd goes with higher affinity. As to `CC(=O)N(C)C1(c2ccccc2)CCN(CCC[C@]2(c3ccc(Cl)c(Cl)c3)CCCN(C(=O)c3ccccc3)C2)CC1` [OSANETANT], the T1/2 in assay [12] came out at 4.01 min; in [13] it was 10.1 min; in assay [14], 10.2 min; in assay [15], 31.5 min. In [16], the dissociation constant (Kd) was 0.08 nM.

`CC(=O)N(C)C1CCN(CCC(C)(C(=O)N(C)Cc2ccc(F)c(C(F)(F)F)c2)c2ccc(Cl)c(Cl)c2)CC1` (stereo unspecified): the Kb at Neuromedin-K receptor [5] is 7.76 nM. For the same compound, at Neuromedin-K receptor [6], the pA2 came out at 7.83. Moreover, the Ki on Substance-P receptor is 152 nM; at Substance-K receptor [7] it was 515 nM; on Neuromedin-K receptor [8], 3.1 nM; on Neuromedin-K receptor [9], 3.5 nM; at Neuromedin-K receptor [10] it was 2.7 nM.
